24 molecules from ChEMBL document CHEMBL3351347, “Eight pairs of epimeric triterpenoids involving a characteristic spiro-E/F ring from Abies faxoniana” (J Nat Prod, 2015) can be followed below.

For assay [1], the system named is HepG2. Description: Cytotoxicity against human HepG2 cells after 24 hrs by MTT assay. In kind it is functional, cell-based. To be noted: HepG2, 24 h. The essentials: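 Cells grown in DMEM with 10% FBS, penicillin/streptomycin at 37 °C, 5% CO2. MTT (5 mg/mL solution) added for 2−4 h at 37 °C, formazan dissolved in DMSO, absorbance read at 570 nm. Viability = mean OD of treated wells / DMSO-control OD; IC50 from viability.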

Assay [2] is described as follows: Cytotoxicity against human HuH7 cells after 24 hrs by MTT assay. It counts as functional, cell-based. The conditions noted are these: Huh-7, 24 h. In short, it runs like this:
(§1)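 Cells grown in DMEM with 10% FBS, penicillin/streptomycin at 37 °C, 5% CO2. […] MTT (5 mg/mL solution) added for 2−4 h at 37 °C, formazan dissolved in DMSO, absorbance read at 570 nm. Viability = mean OD of treated wells / DMSO-control OD; IC50 from viability.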

For assay [3], the system named is SMMC-7721. Description: Cytotoxicity against human SMMC7721 cells after 24 hrs by MTT assay. It counts as functional, cell-based. To be noted: SMMC-7721, 24 h. In short, it runs like this: as §1
A short description of assay [4]: Cytotoxicity against human QSG7701 cells after 24 hrs by MTT assay. In kind it is cell-based. The conditions noted are these: QSG7701, 24 h. In short, it runs like this:
as §1

The test system of assay [5] is Huh-7. Description: Induction of cell cycle arrest in human HuH7 cells assessed as increase in accumulation at G2/M phase at 5 to 20 uM after 24 hrs by propidium iodide staining based flow cytometry. In kind it is functional. The essentials:
(§2)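 Huh7 exposed 24 h to 5, 10, 20 μM. Cells washed in PBS with 2% FBS, then 3 × 10^5 cells/mL fixed overnight in cold absolute EtOH at 4 °C. After two PBS washes, stained with PI solution (3.8 mM sodium citrate, 20 μg/mL PI in PBS) plus RNase A, 30 min at room temperature in the dark. DNA content read by flow cytometry; means ± SEM, three independent experiments.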

Assay [6] deals with Huh-7. Description: Induction of cell cycle arrest in human HuH7 cells assessed as reduction in accumulation at G0/G1 phase at 5 to 20 uM after 24 hrs by propidium iodide staining based flow cytometry. It counts as functional. The essentials: as §2
In assay [7] the test system is Huh-7. Description: Induction of cell cycle arrest in human HuH7 cells assessed as reduction in accumulation at S phase at 5 to 20 uM after 24 hrs by propidium iodide staining based flow cytometry. In kind it is functional. In short, it runs like this: as §2
Assay [8] has as its system Huh-7. In words: Induction of apoptosis in human HuH7 cells at 5 to 20 uM after 24 hrs by annexin V-FITC and propidium iodide double staining based flow cytometry. It counts as functional, cell-based. The essentials: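 Huh7 exposed 24 h to 5, 10, 20 μM, then collected, PBS-washed and resuspended in binding buffer with annexin V-FITC (10 μg/mL) for 10 min in the dark. PI (20 μg/mL) added, samples read by flow cytometry immediately. Means ± SEM, three independent experiments.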

For assay [9], the system named is Huh-7. Description: Induction of intracellular ROS production in human HuH7 cells at 5 to 20 uM after 24 hrs by carboxy-H2DCFDA staining based flow cytometry. It counts as functional, cell-based. In short, it runs like this: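 Huh7 exposed 24 h to 5, 10, 20 μM, harvested, PBS-washed, then loaded in DMEM with 10 μM carboxy-H2DCFDA for 30 min at 37 °C. Washed again; fluorescence measured by flow cytometry as an index of intracellular ROS.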

For assay [10], the system named is Huh-7. In words: Induction of intracellular ROS production in human HuH7 cells at 20 uM pre-treated with 10 mM ROS scavenger NAC measured after 24 hrs post dose by carboxy-H2DCFDA staining based flow cytometry.

The source made the active and inactive calls. The rule behind the calls is not given here. Bounds are passed on as bounds.

Take `C[C@@H]1C[C@@]2(C[C@@H](C)[C@@]3(CC[C@@]4(C)[C@H]5CC[C@H]6C(C)(C)C(=O)CC[C@]6(C)[C@@H]5CC[C@@]43C)O2)OC1=O`: the concentration for half-maximal inhibition (IC50) in assay [1] is more than 50 µM; in [2], 18.4 µM; in assay [3], 28.3 µM; in [4] it was more than 50 µM.

`C[C@H](CC(=O)C[C@@H](C)[C@]1(C)CC=C2C3=CC[C@H]4C(C)(C)[C@H](O)CC[C@]4(C)[C@@H]3CC[C@]21C)C(=O)O`: the IC50 in assay [1] is more than 50 µM; in [2], more than 50 µM; in assay [3], more than 50 µM; in assay [4], 42.4 µM.

For `C[C@@H]1C[C@]2(C[C@@H](C)[C@@]3(CC[C@@]4(C)C5=CC[C@H]6C(C)(C)C(=O)CC[C@]6(C)[C@@H]5CC[C@@]43C)O2)OC1=O`, the IC50 turned out to be 14.1 µM in [1], 13.5 µM in assay [2], 20.7 µM in assay [3] and 15.5 µM in assay [4].

As for `C[C@@H]1C[C@@]2(C[C@@H](C)[C@@]3(CC[C@@]4(C)C5=CC[C@H]6C(C)(C)[C@H](O)CC[C@]6(C)[C@@H]5CC[C@@]43C)O2)OC1=O`, the IC50 in assay [1] is more than 50 µM; in [2], 16.4 µM; in assay [3], 19.1 µM; in [4] it was 17.6 µM.

In the case of `C/C(=C/CC[C@@H](C)[C@H]1CC[C@@]2(C)C3=CC[C@H]4C(C)(C)[C@@H](O)CC[C@]4(C)[C@@H]3CC[C@]12C)C(=O)O`, the IC50 in assay [1], in assay [2], in assay [3] and in assay [4] was more than 50 µM each time.

As for `C[C@@H]1C[C@]2(C[C@@H](C)[C@@]3(CC[C@]4(C)[C@]3(C)CC[C@@]35O[C@@]43[C@@H](OC(=O)Cc3ccccc3)C[C@H]3C(C)(C)C(=O)CC[C@@]35C)O2)OC1=O`, the half-maximal inhibitory concentration (IC50) in [1], in assay [2], in [3] and in assay [4] was more than 50 µM each time.

Turning to `COC(=O)[C@H](C)CC(=O)C[C@@H](C)[C@]1(C)CC[C@@]2(C)C3=CC[C@H]4C(C)(C)[C@H](O)CC[C@]4(C)[C@@H]3CC=C21`, the IC50 in [1], in assay [2], in [3] and in [4] was more than 50 µM each time.

In the case of `C[C@@H]1C[C@@]2(C[C@@H](C)[C@@]3(CC[C@@]4(C)[C@H]5CC[C@H]6C(C)(C)[C@H](O)CC[C@@]67C[C@]57CC[C@@]43C)O2)OC1=O`, the IC50 in assay [1] was 21.1 µM; in assay [2], 16 µM; in assay [3] it was 25.2 µM; in [4], more than 50 µM.

For the molecule `C/C(=C/CC[C@@H](C)[C@H]1CC[C@@]2(C)C3=CC[C@H]4C(C)(C)C(=O)CC[C@]4(C)[C@@H]3CC[C@]12C)C(=O)O`, the IC50 in assay [1] was 24 µM; in assay [2], more than 50 µM; in assay [3] it was more than 50 µM; in assay [4], more than 50 µM.

For the molecule `C[C@@H]1C[C@@H](C[C@@H](C)[C@@]2(O)CC[C@@]3(C)C4=C(CC[C@@]32C)[C@@]2(C)CCC(=O)C(C)(C)[C@@H]2CC4)OC1=O`, the concentration for half-maximal inhibition (IC50) in assay [1] was more than 50 µM; in assay [2] it was 40.1 µM; in assay [3] it was 34.6 µM; in [4], 37 µM.

`C[C@@H]1C[C@]2(C[C@@H](C)[C@@]3(CC[C@@]4(C)C5=C(C(=O)C[C@@]43C)[C@@]3(C)CCC(=O)C(C)(C)[C@@H]3CC5)O2)OC1=O`: the IC50 in [1] was 31.2 µM; in [2], more than 50 µM; in assay [3], more than 50 µM; in assay [4], 26.8 µM.

On to `C[C@@H]1C[C@]2(C[C@@H](C)[C@@]3(CC[C@@]4(C)C5=CC[C@H]6C(C)(C)[C@H](O)CC[C@]6(C)[C@@H]5CC[C@@]43C)O2)OC1=O`, for which the IC50 in assay [1] is more than 50 µM; in assay [2], 16.4 µM; in assay [3], 19.1 µM; in assay [4] it was 17.6 µM.

As for `COc1cccc2c1C(=O)c1c(O)c3c(c(O)c1C2=O)C[C@@](O)(C(=O)CO)C[C@@H]3O[C@H]1C[C@H](N)[C@H](O)[C@H](C)O1` [DOXORUBICIN], the IC50 came out at 0.7 µM in assay [2], 0.3 µM in [3] and 2.9 µM in assay [4].

Take `C[C@@H]1C[C@]2(C[C@@H](C)[C@@]3(CC[C@@]4(C)C(=O)[C@@]5(CC[C@@]43C)[C@@H](O)C[C@H]3C(C)(C)C(=O)CC[C@@]35C)O2)OC1=O`: the 50% inhibitory concentration (IC50) in [1] turned out to be 15.4 µM; in assay [2], 12.3 µM; in [3], 10.1 µM; in assay [4], 8.2 µM.

As for `CC(=O)O[C@@H]1CC[C@]23C[C@@]24CC[C@@]2(C)[C@@](C)(CC[C@]25O[C@@]2(C[C@@H](C)C(=O)O2)C[C@H]5C)[C@H]4CC[C@H]3C1(C)C`, the IC50 in assay [1] is 9.8 µM; in assay [2] it was 7.5 µM; in assay [3] it was 10.7 µM; in [4], more than 50 µM. In addition, the result in [5], in [6], in assay [7] and in assay [9] was Active. The Activity result in assay [8] is “Dose-dependent effect”. Besides, the result in assay [10] was inactive.

With `C[C@@H]1C[C@]2(C[C@@H](C)[C@@]3(CC[C@@]4(C)[C@H]5CC[C@H]6C(C)(C)[C@H](O)CC[C@@]67C[C@]57CC[C@@]43C)O2)OC1=O`, the half-maximal inhibitory concentration (IC50) in assay [1] is 21.1 µM; in assay [2], 16 µM; in assay [3], 25.2 µM; in [4], more than 50 µM.

As to `C[C@@H]1C[C@]2(C[C@@H](C)[C@@]3(CC[C@@]4(C)[C@H]5CC[C@H]6C(C)(C)C(=O)CC[C@]6(C)[C@@H]5CC[C@@]43C)O2)OC1=O`, the IC50 in assay [1] is more than 50 µM; in assay [2], 18.4 µM; in assay [3], 28.3 µM; in [4], more than 50 µM.

With `C[C@@H]1C[C@@]2(C[C@@H](C)[C@@]3(CC[C@]4(C)[C@]3(C)CC[C@@]35O[C@@]43[C@@H](OC(=O)Cc3ccccc3)C[C@H]3C(C)(C)C(=O)CC[C@@]35C)O2)OC1=O`, the IC50 in assay [1], in [2], in [3] and in assay [4] was more than 50 µM each time.

In the case of `CO[C@@H]1CC[C@@]2(C)[C@@H](C[C@H](O)[C@@]23CC[C@]2(C)[C@@H]([C@H](C)C[C@@H]4C=C(C)C(=O)O4)CC[C@@]2(C)C3=O)C1(C)C`, the IC50 is 20.6 µM in assay [1], 35.1 µM in [2], more than 50 µM in [3] and more than 50 µM in assay [4].

For `CC1=CC(O)(C[C@@H](C)C2=CC[C@@]3(C)C4=C(CC[C@]23C)[C@@]2(C)CCC(=O)C(C)(C)[C@@H]2CC4)OC1=O` (some centres not stated) [NEOABIESLACTONE E], the 50% inhibitory concentration (IC50) in assay [1] worked out at 16.7 µM; in assay [2], 20.9 µM; in [3], 13.4 µM; in [4], 10.1 µM.

Take `C[C@@H]1C[C@@]2(C[C@@H](C)[C@@]3(CC[C@@]4(C)C(=O)[C@@]5(CC[C@@]43C)[C@@H](O)C[C@H]3C(C)(C)C(=O)CC[C@@]35C)O2)OC1=O`: the IC50 in assay [1] came to 15.4 µM; in assay [2], 12.3 µM; in [3] it was 10.1 µM; in assay [4], 8.2 µM.

On to `C[C@@H]1C[C@@]2(C[C@@H](C)[C@@]3(CC[C@@]4(C)C5=CC[C@H]6C(C)(C)C(=O)CC[C@]6(C)[C@@H]5CC[C@@]43C)O2)OC1=O`, for which the IC50 in assay [1] came to 14.1 µM; in [2], 13.5 µM; in assay [3], 20.7 µM; in assay [4], 15.5 µM.

On to `CC(=O)O[C@@H]1CC[C@]23C[C@@]24CC[C@@]2(C)[C@@](C)(CC[C@]25O[C@]2(C[C@@H](C)C(=O)O2)C[C@H]5C)[C@H]4CC[C@H]3C1(C)C`, for which the half-inhibitory concentration (IC50) in [1] is 9.8 µM; in [2], 7.5 µM; in [3] it was 10.7 µM; in [4], more than 50 µM. Also, the outcome in assay [5], in assay [6], in assay [7] and in [9] was Active. Further, in assay [8], the Activity entry is “Dose-dependent effect”. Further, the outcome in assay [10] was inactive.

Take `C[C@@H]1C[C@@]2(C[C@@H](C)[C@@]3(CC[C@@]4(C)C5=C(C(=O)C[C@@]43C)[C@@]3(C)CCC(=O)C(C)(C)[C@@H]3CC5)O2)OC1=O`: the IC50 was 31.2 µM in assay [1], more than 50 µM in assay [2], more than 50 µM in assay [3] and 26.8 µM in assay [4].
